Data published in BindingDB's records for doi:10.1021/jm051217c (University Hospital of The Westfälische …, 2006).

Experiments:
[1] = target: T1, Caspase-1 (Homo sapiens, UniProt P29466); test: Inhibition of caspase 1
T1 sequence (P29466 whole entry): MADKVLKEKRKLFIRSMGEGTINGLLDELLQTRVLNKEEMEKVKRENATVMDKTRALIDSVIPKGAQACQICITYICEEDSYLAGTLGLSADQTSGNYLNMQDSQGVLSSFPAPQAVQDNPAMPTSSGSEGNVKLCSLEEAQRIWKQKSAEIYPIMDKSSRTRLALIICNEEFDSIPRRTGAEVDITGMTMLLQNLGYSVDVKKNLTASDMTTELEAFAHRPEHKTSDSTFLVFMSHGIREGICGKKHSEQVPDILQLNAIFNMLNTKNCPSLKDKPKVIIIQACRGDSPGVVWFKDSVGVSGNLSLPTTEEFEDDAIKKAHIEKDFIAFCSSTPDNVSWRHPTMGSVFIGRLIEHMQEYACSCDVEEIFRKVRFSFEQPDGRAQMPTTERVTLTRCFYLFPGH
Summary of the method: (§1)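 Recombinant human caspase-1, -6 or -8 at 0.5 units per assay, preincubated 10 min at 37 °C with compound in DMSO at single doses from 5 pM to 500 µM. Fluorogenic AMC substrate then added at 10 µM final (caspase-1 Ac-YVAD-AMC, caspase-6 Ac-VEID-AMC, caspase-8 Ac-IETD-AMC) for a further 10 min. Read-out was AMC fluorescence. IC50 taken by nonlinear regression.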

[2] = target: Caspase-8 (Homo sapiens, UniProt Q14790); test: Inhibition of caspase 8; summary of the method: as §1
Sequence of Caspase-8 (Q14790 217-374 limits assumed): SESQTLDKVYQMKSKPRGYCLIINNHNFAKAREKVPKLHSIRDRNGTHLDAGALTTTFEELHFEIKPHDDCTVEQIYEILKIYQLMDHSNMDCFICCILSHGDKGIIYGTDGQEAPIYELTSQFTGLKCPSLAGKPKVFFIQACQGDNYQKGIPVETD
Sequence of Caspase-8 (Q14790 385-479 limits assumed): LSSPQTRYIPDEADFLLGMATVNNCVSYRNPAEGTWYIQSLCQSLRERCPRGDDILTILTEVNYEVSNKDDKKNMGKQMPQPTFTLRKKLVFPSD

[3] = target: T2, Caspase-6 (Homo sapiens, UniProt P55212); test: Inhibition of caspase 6; summary of the method: as §1
T2 sequence (P55212 whole entry): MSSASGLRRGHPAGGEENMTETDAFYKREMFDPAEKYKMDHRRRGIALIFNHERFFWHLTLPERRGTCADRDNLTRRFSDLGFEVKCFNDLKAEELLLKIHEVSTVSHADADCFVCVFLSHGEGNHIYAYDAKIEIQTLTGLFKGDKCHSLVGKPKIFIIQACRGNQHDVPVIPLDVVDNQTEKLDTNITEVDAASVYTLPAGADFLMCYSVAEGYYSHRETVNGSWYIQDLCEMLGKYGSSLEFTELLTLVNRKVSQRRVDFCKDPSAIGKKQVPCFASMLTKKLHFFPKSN

Measured: IC50

CCC[CH2][Sn]([CH2]CCC)([CH2]CCC)[c]1ccc(CN2C(=O)C(=O)c3cc(S(=O)(=O)N4CCC[C@H]4COC)ccc32)cc1 [(S)-5-[1-(2-methoxymethylpyrrolidinyl)sulfonyl]-1-(4-(tributylstannyl)benzyl)isatin]
> 500 µM: all assays above

CCC[CH2][Sn]([CH2]CCC)([CH2]CCC)[c]1ccc(CN2C(=O)C(=O)c3cc(S(=O)(=O)N4CCC[C@H]4COc4ccccc4)ccc32)cc1 [(S)-5-[1-(2-phenoxymethylpyrrolidinyl)sulfonyl]-1-(4-(tributylstannyl)benzyl)isatin]
> 500 µM: all assays above
